Reference: publication PMC3263943 (Bioscience Reports, 2011)

What was measured:
human calmodulin (human) = human calmodulin (human) (UniProt P0DP23); test: native gel or EMSA
human CaM (calmodulin) = human CaM (calmodulin) (Homo sapiens, UniProt P0DP23); test: Native gel titration of CaM with peptide; format: binding; details: presence of calcium ions; from Kd,app by native gel densitometry
Outline: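 Bacterially expressed CaM (E. coli Rosetta (DE3), calcium-dependent phenyl-Sepharose purification) held at 35 μM, calcium present, with synthetic IQ-motif peptide at 18–350 μM; incubated 1 h at 22°C. Native 15% polyacrylamide gel in Tris/glycine pH 8.8, Coomassie-stained. Fraction bound = complex band/(complex + free CaM), background-corrected densitometry. Means of three independent experiments fitted to hyperbolic binding equation; Kd,app ± S.E.M. from fit.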

Substance	Kd (human calmodulin (human))	Ranking of affinity for CaM (human CaM (calmodulin))
3IQ2, peptide of the second IQ-motif of human IQGAP3	27 µM	
3IQ3, peptide of the third IQ-motif of human IQGAP3	76 µM	
3IQ4, peptide of the fourth IQ-motif of human IQGAP3	65 µM	
Ac-KNVNSIVKIQAFFRARKAQDDYR-NH2 [3IQ4]		followed by 3IQ4
